Laboratory results reported in ChEMBL document CHEMBL1811756, “Discovery of novel c-Met kinase inhibitors bearing a thieno[2,3-d]pyrimidine or furo[2,3-d]pyrimidine scaffold” (Bioorg Med Chem, 2011).
Activity calls are given as the source filed them. No cut-off for these calls is given here.

Assays:
[1] = target: Proto-oncogene tyrosine-protein kinase receptor Ret (Homo sapiens, UniProt P07949); experiment: Inhibition of RET
In short: (§1)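 ELISA on plates pre-coated with Poly(Glu,Tyr) 4:1 at 20 µg/mL. Detection used anti-phosphotyrosine PY99, then HRP anti-mouse IgG and o-phenylenediamine/H₂O₂, read at 490 nm. IC50 was calculated by the Logit method from ≥3 independent tests at six concentrations each.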

[2] = tested on: Mus musculus; experiment: Toxicity in nude mouse xenografted with human U87MG cells assessed as body weight loss at 100 mg/kg, ip for 3 weeks; type: organism-based, U-87MG ATCC; parameters: dose 100 mg/kg, route intraperitoneal; conditions: in vivo, 504 h
In short: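 Nude mice bearing U-87MG tumor fragments were dosed ip 7 days/week for 3 weeks, n = 6 per group, versus vehicle controls. Body weight was monitored during treatment.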

[3] = target: T1, Hepatocyte growth factor receptor (Homo sapiens, UniProt P08581); experiment: Inhibition of c-Met after 60 mins by ELISA; in short: as §1
[4] = tested on: BaF3; experiment: Antiproliferative activity against […] BAF3 cells expressing TPR-Met assessed as inhibition of cell growth at 10 uM; type: functional; conditions: Mus musculus
In short: (§2)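 BaF3 cells stably expressing TPR-Met were seeded in 96-well plates. Next day they were exposed to compound at 10, 1 or 0.1 µM for 72 h. Growth was read by MTT at A570. Inhibition (%) = [1 − (A570/A570 control)] × 100.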

[5] = target: T1, Hepatocyte growth factor receptor; experiment: Inhibition of c-Met at 10 uM after 60 mins by ELISA
In short: (§3)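 c-Met tyrosine kinase ELISA with Poly(Glu,Tyr) 4:1 substrate and 10 µM ATP in HEPES pH 7.4 buffer with Mg²⁺/Mn²⁺, run 60 min at 37 °C. Phosphotyrosine was detected with PY99 and an HRP secondary antibody, read at 490 nm. Percent inhibition was measured at a single compound concentration.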

[6] = target: Vascular endothelial growth factor receptor 1 (Homo sapiens, UniProt P17948); experiment: Inhibition of FLT1; in short: as §1
[7] = tested on: BaF3; experiment: Antiproliferative activity against […] BAF3 cells expressing TPR-Met assessed as inhibition of cell growth at 0.1 uM; type: functional; conditions: Mus musculus; in short: as §2
[8] = target: Platelet-derived growth factor receptor alpha (Homo sapiens, UniProt P16234); experiment: Inhibition of PDGFRalpha; in short: as §1
[9] = Aqueous solubility of the compound; type: physicochemical; conditions: buffer
[10] = Oral bioavailability in mouse at 20 mg/kg; type: ADME, organism-based; conditions: in vivo
In short: (§4)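 Pharmacokinetics were run in mice after a single dose of 10 mg/kg iv or 20 mg/kg po.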

[11] = Half life in mouse at 10 mg/kg, iv and 20 mg/kg, po; type: ADME, organism-based; conditions: in vivo; in short: as §4
[12] = target: Proto-oncogene tyrosine-protein kinase Src (Homo sapiens, UniProt P12931); experiment: Inhibition of c-SRC; in short: as §1
[13] = tested on: BaF3; experiment: Antiproliferative activity against […] BAF3 cells expressing TPR-Met assessed as inhibition of cell growth at 1 uM; type: functional; conditions: Mus musculus; in short: as §2
[14] = target: T1, Hepatocyte growth factor receptor; conditions: BaF3, 0.1 to 10 uM
[15] = target: T1, Hepatocyte growth factor receptor; conditions: BaF3, 0.1-10 uM
[16] = target: Insulin-like growth factor 1 receptor (Homo sapiens, UniProt P08069); experiment: Inhibition of IGF1R; in short: as §1
[17] = target: T2, Ephrin type-B receptor 2 (Homo sapiens, UniProt P29323); experiment: Inhibition of EPHB2; in short: as §1
T2 sequence (P29323 whole entry): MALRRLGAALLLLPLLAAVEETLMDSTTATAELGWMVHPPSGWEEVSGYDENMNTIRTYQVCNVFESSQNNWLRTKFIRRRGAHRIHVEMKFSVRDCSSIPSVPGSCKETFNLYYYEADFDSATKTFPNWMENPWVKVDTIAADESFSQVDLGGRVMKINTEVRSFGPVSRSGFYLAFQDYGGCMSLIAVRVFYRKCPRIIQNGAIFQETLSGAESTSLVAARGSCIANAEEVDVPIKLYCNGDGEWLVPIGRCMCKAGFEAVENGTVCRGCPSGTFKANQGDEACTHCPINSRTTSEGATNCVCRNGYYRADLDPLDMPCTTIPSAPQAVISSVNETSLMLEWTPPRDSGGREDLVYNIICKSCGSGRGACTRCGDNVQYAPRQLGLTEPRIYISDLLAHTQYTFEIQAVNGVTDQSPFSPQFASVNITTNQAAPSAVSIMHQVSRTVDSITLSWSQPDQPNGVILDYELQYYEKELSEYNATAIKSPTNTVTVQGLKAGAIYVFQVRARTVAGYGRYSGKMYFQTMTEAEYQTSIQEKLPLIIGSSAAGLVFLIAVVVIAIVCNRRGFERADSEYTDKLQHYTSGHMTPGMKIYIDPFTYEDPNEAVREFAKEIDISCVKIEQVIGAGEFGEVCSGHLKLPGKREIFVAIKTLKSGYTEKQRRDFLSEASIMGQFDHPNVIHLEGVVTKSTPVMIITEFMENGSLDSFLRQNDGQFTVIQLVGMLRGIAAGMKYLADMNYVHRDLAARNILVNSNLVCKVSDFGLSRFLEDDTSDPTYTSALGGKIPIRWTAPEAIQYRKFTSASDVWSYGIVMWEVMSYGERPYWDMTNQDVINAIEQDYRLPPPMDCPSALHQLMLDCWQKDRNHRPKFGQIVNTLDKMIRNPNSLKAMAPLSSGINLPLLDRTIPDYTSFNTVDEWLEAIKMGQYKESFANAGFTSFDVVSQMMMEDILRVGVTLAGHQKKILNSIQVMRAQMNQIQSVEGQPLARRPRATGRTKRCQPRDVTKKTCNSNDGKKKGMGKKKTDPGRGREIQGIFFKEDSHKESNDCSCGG

[18] = target: Tyrosine-protein kinase ABL1 (Homo sapiens, UniProt P00519); experiment: Inhibition of Abl; in short: as §1
[19] = target: Receptor tyrosine-protein kinase erbB-2 (Homo sapiens, UniProt P04626); experiment: Inhibition of ERBB2; in short: as §1
[20] = target: Ephrin type-A receptor 2 (Homo sapiens, UniProt P29317); experiment: Inhibition of EPHA2; in short: as §1
[21] = target: Fibroblast growth factor receptor 1 (Homo sapiens, UniProt P11362); experiment: Inhibition of FGFR1; in short: as §1
[22] = target: Macrophage-stimulating protein receptor (Homo sapiens, UniProt Q04912); experiment: Inhibition of RON; in short: as §1
[23] = Clearance in mouse at 10 mg/kg, iv; type: ADME, organism-based; parameters: dose 10 mg/kg, route intravenous; conditions: in vivo; in short: as §4
[24] = target: Receptor tyrosine-protein kinase erbB-4 (Homo sapiens, UniProt Q15303); experiment: Inhibition of ERBB4; in short: as §1
[25] = Antitumor activity against human U87MG cells xenografted in nude mouse assessed as inhibition of tumor growth at 100 mg/kg; type: functional, U-87MG ATCC; conditions: U-87 MG
[26] = target: T1, Hepatocyte growth factor receptor; experiment: Inhibition of c-Met at 1 uM after 60 mins by ELISA; in short: as §3

T1 sequence (P08581 whole entry): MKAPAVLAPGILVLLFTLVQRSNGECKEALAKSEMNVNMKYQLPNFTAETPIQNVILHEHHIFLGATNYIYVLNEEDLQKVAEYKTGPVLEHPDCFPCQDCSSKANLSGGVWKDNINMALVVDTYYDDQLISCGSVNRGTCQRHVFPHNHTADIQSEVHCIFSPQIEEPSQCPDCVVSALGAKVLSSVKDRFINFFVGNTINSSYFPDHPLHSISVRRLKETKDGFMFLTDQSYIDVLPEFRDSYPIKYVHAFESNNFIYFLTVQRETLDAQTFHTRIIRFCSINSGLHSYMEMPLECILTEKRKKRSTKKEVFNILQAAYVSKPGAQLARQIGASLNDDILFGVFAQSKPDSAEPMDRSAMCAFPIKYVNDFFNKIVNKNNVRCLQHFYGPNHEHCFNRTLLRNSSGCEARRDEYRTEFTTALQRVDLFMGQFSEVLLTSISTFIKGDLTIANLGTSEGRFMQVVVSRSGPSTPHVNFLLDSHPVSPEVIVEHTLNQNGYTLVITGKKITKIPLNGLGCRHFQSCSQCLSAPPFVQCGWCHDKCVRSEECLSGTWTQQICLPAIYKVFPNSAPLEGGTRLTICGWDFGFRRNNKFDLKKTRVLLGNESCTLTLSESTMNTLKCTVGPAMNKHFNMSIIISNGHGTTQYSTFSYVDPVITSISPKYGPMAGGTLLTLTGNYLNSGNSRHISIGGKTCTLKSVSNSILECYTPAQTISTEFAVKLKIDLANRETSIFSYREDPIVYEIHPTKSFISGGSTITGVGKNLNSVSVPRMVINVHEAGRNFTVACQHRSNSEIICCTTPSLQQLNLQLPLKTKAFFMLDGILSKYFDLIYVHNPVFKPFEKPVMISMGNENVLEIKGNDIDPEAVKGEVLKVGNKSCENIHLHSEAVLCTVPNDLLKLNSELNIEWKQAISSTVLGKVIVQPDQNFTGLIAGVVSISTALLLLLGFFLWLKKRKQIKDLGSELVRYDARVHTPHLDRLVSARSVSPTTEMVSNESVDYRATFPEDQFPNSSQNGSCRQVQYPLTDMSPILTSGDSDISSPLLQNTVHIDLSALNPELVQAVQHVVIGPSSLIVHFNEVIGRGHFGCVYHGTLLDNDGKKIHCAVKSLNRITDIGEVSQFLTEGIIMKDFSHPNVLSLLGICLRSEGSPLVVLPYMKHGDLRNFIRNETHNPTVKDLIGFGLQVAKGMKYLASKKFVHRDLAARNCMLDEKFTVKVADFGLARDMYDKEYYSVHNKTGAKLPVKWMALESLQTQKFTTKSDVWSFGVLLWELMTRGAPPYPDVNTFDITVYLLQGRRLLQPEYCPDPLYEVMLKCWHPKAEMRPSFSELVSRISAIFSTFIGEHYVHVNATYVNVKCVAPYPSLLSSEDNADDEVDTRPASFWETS
Chain of Receptor tyrosine-protein kinase erbB-2 (P04626 whole entry): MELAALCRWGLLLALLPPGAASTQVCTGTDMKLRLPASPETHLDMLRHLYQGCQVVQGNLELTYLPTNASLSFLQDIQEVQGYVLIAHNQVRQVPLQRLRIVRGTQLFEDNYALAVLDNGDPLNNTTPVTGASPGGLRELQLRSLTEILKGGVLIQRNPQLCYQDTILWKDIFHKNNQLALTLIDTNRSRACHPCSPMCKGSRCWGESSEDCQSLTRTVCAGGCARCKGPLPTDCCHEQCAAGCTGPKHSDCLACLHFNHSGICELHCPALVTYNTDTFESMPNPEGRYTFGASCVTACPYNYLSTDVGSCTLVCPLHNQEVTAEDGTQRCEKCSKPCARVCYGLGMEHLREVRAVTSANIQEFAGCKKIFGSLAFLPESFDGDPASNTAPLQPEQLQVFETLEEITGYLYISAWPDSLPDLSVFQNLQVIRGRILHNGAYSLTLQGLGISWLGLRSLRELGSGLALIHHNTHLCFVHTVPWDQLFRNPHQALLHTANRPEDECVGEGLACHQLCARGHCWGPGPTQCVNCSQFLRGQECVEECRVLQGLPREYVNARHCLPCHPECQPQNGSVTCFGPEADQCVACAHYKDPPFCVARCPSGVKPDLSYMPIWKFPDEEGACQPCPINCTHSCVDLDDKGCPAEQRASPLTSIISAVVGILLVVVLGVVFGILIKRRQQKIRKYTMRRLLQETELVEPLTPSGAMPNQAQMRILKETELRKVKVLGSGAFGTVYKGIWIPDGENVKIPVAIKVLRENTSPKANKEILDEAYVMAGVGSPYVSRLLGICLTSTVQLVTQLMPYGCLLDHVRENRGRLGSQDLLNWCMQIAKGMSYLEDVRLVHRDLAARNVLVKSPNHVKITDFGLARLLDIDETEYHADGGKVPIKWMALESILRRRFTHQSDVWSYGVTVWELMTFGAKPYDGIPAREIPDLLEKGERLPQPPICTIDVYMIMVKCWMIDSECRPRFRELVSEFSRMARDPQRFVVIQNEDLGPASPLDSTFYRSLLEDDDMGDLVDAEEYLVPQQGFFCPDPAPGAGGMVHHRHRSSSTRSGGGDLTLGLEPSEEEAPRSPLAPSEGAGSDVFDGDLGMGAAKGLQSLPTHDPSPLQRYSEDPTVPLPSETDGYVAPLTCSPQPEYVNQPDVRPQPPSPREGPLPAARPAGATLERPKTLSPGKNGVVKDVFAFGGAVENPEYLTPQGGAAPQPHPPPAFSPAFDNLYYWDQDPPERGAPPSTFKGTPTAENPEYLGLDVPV
Chain of Proto-oncogene tyrosine-protein kinase Src (P12931 2-536 limits assumed): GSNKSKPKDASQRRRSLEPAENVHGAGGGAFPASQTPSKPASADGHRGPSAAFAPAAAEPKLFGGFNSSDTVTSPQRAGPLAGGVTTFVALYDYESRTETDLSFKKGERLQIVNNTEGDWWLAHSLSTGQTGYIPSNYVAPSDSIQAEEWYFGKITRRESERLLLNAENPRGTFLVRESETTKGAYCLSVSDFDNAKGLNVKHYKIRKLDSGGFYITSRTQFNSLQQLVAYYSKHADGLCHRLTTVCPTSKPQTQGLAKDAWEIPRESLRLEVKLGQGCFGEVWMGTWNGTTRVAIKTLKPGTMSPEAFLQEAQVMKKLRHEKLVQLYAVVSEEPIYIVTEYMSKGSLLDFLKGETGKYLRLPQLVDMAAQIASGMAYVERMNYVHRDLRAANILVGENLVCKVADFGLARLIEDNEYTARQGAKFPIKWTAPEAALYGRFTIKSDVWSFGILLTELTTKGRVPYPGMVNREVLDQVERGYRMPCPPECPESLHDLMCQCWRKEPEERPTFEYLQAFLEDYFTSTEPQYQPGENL
Chain of Fibroblast growth factor receptor 1 (P11362 whole entry): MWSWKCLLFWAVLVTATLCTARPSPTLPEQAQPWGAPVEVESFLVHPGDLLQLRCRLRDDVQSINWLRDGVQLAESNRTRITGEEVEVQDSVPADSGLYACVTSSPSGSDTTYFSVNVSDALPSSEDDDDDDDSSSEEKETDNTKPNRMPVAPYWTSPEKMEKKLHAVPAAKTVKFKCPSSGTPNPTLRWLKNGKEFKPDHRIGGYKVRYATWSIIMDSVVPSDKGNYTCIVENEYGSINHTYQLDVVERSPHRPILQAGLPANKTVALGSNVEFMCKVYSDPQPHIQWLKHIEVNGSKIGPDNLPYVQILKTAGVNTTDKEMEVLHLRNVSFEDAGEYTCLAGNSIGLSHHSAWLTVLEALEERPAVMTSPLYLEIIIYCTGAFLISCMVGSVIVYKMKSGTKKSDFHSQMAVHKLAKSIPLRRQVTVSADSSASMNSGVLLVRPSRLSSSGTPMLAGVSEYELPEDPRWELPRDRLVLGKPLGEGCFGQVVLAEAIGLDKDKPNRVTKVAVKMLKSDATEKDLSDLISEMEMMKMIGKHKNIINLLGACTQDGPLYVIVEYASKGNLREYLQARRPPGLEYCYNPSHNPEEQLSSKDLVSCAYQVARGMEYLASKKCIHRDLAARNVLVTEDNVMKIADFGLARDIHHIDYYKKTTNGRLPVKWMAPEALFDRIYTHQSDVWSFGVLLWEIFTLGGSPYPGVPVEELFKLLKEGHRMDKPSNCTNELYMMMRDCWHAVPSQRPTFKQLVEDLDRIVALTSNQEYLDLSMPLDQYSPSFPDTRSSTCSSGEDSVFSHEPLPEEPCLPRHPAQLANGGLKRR
Chain of Ephrin type-A receptor 2 (P29317 whole entry): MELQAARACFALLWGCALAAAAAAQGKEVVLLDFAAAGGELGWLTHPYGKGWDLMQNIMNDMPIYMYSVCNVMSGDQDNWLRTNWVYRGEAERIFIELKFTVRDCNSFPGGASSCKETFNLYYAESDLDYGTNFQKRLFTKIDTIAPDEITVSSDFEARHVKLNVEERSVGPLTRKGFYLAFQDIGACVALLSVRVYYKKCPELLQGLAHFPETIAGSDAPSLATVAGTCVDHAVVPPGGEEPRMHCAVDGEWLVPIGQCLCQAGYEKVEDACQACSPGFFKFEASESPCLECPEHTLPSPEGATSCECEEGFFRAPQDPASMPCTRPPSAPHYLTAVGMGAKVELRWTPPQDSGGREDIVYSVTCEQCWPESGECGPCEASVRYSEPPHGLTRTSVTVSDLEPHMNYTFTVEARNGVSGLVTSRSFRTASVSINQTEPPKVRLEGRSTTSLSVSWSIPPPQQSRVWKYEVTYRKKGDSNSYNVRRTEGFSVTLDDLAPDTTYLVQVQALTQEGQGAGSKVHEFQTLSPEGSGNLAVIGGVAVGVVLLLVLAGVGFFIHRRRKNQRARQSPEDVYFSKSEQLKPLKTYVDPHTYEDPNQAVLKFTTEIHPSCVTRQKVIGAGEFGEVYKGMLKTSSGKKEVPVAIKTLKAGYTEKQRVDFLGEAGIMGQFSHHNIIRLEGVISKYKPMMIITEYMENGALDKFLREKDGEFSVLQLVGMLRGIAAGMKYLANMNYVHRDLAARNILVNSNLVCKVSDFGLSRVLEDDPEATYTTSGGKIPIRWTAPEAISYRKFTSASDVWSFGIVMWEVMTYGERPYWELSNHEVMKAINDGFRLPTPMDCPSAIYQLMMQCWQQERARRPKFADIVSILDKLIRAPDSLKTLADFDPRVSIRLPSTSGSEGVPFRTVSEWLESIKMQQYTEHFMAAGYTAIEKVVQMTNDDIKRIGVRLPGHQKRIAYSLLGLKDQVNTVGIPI

Row | Structure (SMILES) | IC50 [3] [µM] | inhibition at 10 µM [4] [%] | inhibition [5] [%] | inhibition at 0.1 µM [7] [%] | inhibition at 1 µM [13] [%] | also measured
1 | O=C(Nc1ccc(Oc2ncnc3scc(-c4ccccc4)c23)c(F)c1)c1cccn(-c2ccc(F)cc2)c1=O | 0.0357 | 94.6 | 94.3 | -10.5 | 69.5 | IC50 [1]: > 10 µM; Activity [2]: Non-toxic; IC50 [6]: > 10 µM; IC50 [8]: > 10 µM; solubility [9]: Insoluble; bioavailability [10]: 5%; half-life [11]: 1.67 h; IC50 [12]: > 10 µM; inhibition [14]: Active; inhibition [15]: Active; IC50 [16]: > 10 µM; IC50 [17]: > 10 µM; IC50 [18]: > 10 µM; IC50 [19]: > 10 µM; IC50 [20]: > 10 µM; IC50 [21]: > 10 µM; IC50 [22]: 0.0504 µM; clearance [23]: 47.2 mL/min/kg; IC50 [24]: > 10 µM
2 | O=C(Nc1ccc(Oc2ncnc3occ(-c4cccs4)c23)c(F)c1)c1cccn(-c2ccc(F)cc2)c1=O | > 10 | -5.4 | 46.6 | -12.1 | -9.3 | 
3 | O=C(Nc1ccc(Oc2ncnc3scc(-c4ccc(F)c(F)c4)c23)c(F)c1)c1cccn(-c2ccc(F)cc2)c1=O | 0.0657 | 89.7 | 88.4 | -1.1 | 13.9 | 
4 | CS(=O)(=O)c1nc(Oc2ccc(NC(=O)c3cccn(-c4ccc(F)cc4)c3=O)cc2F)c2c(-c3ccccc3)coc2n1 | > 10 |  | 36.7 |  |  | 
5 | COc1cc2nccc(Oc3ccc(NC(=S)NC(=O)Cc4ccccc4)cc3F)c2cc1OC |  |  |  |  |  | inhibition in vivo at 100 mg/kg [25]: 70%
6 | Cc1coc2ncnc(Oc3ccc(NC(=O)c4cccn(-c5ccc(F)cc5)c4=O)cc3F)c12 | > 10 |  | 16.5 |  |  | 
7 | O=C(Nc1ccc(Oc2ncnc3scc(-c4ccc(F)cc4)c23)c(F)c1)c1cccn(-c2ccc(F)cc2)c1=O | 0.068 | 92.2 | 71.9 | 12.9 | 30.8 | 
8 | CSc1nc(Oc2ccc(NC(=O)c3cccn(-c4ccc(F)cc4)c3=O)cc2F)c2c(-c3ccccc3)coc2n1 | > 10 | 14.9 | 33.4 | 10.3 | 2 | 
9 | O=C(Nc1ccc(Oc2ncnc3scc(-c4ccc(-c5ccccc5)cc4)c23)c(F)c1)c1cccn(-c2ccc(F)cc2)c1=O |  |  | 80.4 |  |  | inhibition [26]: < 50%
10 | Cc1ccc(-c2csc3ncnc(Oc4ccc(NC(=O)c5cccn(-c6ccc(F)cc6)c5=O)cc4F)c23)s1 | 0.042 | 95 | 85.5 | -2.3 | 60.6 | 
11 | Cc1nc(Oc2ccc(NC(=O)c3cccn(-c4ccc(F)cc4)c3=O)cc2F)c2c(-c3cccs3)coc2n1 | > 10 | -9.7 | 24.3 | 0.6 | -2.8 | 
12 | O=C(Nc1ccc(Oc2ncnc3sc4c(c23)CCC4)c(F)c1)c1cccn(-c2ccc(F)cc2)c1=O | > 10 |  | 12.3 |  |  | 
13 | O=C(Nc1ccc(Oc2ncnc3sc(-c4ccccc4)cc23)c(F)c1)c1cccn(-c2ccc(F)cc2)c1=O | > 10 |  | 10.6 |  |  | 
14 | O=C(Nc1ccc(Oc2ncnc3scc(-c4ccc(C(F)(F)F)cc4)c23)c(F)c1)c1cccn(-c2ccc(F)cc2)c1=O | 0.191 |  | 83.8 |  |  | 
15 | O=C(Nc1ccc(Oc2ncnc3sccc23)c(F)c1)c1cccn(-c2ccc(F)cc2)c1=O | > 10 | 5.3 | 14.3 | -12.8 | -6.5 | 
16 | [N-]=[N+]=Nc1nc(Oc2ccc(NC(=O)c3cccn(-c4ccc(F)cc4)c3=O)cc2F)c2c(-c3ccccc3)coc2n1 | > 10 |  | 18.5 |  |  | 
17 | COc1ccc(-c2csc3ncnc(Oc4ccc(NC(=O)c5cccn(-c6ccc(F)cc6)c5=O)cc4F)c23)cc1 | 0.0465 | 94.3 | 90 | -10.1 | 91.1 | 
18 | O=C(Nc1ccc(Oc2ncnc3sc4c(c23)CCCCC4)c(F)c1)c1cccn(-c2ccc(F)cc2)c1=O | > 10 |  | 23.4 |  |  | 
19 | O=C(Nc1ccc(Oc2ncnc3scc(-c4ccc5ccccc5c4)c23)c(F)c1)c1cccn(-c2ccc(F)cc2)c1=O |  |  | 92.1 |  |  | inhibition [26]: < 50%
20 | CNc1nc(Oc2ccc(NC(=O)c3cccn(-c4ccc(F)cc4)c3=O)cc2F)c2c(-c3ccccc3)coc2n1 |  |  | 78.2 |  |  | inhibition [26]: < 50%
21 | COc1ccc(-c2csc3ncnc(Oc4ccc(NC(=O)c5cccn(-c6ccc(F)cc6)c5=O)cc4F)c23)cc1OC | 0.123 |  | 99.9 |  |  | 
22 | Cc1nc(Oc2ccc(NC(=O)c3cccn(-c4ccc(F)cc4)c3=O)cc2F)c2c3c(sc2n1)CCCC3 | > 10 |  | 31.2 |  |  | 
23 | O=C(Nc1ccc(Oc2ncnc3occ(-c4ccccc4)c23)c(F)c1)c1cccn(-c2ccc(F)cc2)c1=O | 0.0698 | 93.7 | 84.9 | -6.9 | 14.6 | 
24 | COc1nc(Oc2ccc(NC(=O)c3cccn(-c4ccc(F)cc4)c3=O)cc2F)c2c(-c3ccccc3)coc2n1 | > 10 |  | 31.7 |  |  | 
25 | O=C(Nc1ccc(Oc2ncnc3occ(-c4ccc(F)cc4)c23)c(F)c1)c1cccn(-c2ccc(F)cc2)c1=O | 0.31 | 76.3 | 80.9 | -4.7 | -5.8 | 
